Our source for the relative binding affinity (RBA) values is ChEMBL document CHEMBL1126822, “7 alpha-Methyl- and 11 beta-ethoxy-substitution of [125I]-16 alpha-iodoestradiol: effect on estrogen receptor-mediated target tissue uptake” (J Med Chem, 1993).

Estrogen receptor (Mus musculus), sequence (O08537 whole entry, looked up): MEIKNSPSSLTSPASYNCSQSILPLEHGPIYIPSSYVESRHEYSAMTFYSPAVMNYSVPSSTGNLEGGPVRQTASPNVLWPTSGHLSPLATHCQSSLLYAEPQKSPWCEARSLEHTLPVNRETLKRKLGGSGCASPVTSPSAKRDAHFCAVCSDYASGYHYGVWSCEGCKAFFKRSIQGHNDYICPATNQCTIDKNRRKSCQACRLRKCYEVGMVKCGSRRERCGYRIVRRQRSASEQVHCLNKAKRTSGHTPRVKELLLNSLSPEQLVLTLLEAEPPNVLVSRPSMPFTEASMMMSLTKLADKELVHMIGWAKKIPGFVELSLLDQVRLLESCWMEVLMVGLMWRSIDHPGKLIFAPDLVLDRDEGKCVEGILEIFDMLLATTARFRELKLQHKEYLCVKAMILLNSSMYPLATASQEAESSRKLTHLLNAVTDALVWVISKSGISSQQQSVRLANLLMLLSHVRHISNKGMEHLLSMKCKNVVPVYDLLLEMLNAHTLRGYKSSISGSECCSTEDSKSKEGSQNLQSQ
Estrogen receptor (Mus musculus), sequence (P19785 whole entry, looked up): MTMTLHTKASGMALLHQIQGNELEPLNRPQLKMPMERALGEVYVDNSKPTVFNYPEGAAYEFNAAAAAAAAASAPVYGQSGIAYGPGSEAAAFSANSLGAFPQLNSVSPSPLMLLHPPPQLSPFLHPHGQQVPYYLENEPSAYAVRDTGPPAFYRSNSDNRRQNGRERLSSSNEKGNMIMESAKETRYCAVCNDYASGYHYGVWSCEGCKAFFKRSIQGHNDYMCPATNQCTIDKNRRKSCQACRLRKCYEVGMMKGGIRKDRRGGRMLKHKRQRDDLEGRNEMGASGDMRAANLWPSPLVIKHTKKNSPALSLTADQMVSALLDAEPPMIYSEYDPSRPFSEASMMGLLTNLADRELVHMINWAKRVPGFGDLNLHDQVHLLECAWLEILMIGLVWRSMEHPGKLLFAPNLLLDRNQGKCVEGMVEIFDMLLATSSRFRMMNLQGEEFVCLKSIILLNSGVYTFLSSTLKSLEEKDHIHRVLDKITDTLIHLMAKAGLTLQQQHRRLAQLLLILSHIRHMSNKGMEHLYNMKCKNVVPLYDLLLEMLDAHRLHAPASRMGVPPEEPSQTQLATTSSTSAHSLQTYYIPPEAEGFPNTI

The experiment addresses Estrogen receptor (Mus musculus) (UniProt O08537+P19785). Put plainly: Binding affinity at murine estrogen receptor by [3H]estradiol displacement. The format is protein assay. In a few lines: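 Competitive binding in murine uterine cytoplasmic extracts, incubated 18 h at 0-4 °C with 20 nM [3H]estradiol, with or without competing steroids from 2 nM to 20 μM. RBA = 100 × ratio of competitor to unlabeled estradiol concentration giving 50% competition of specific [3H]estradiol binding. Mean of three experiments with SD.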
`C[C@@H]1Cc2cc(O)ccc2[C@H]2CC[C@]3(C)[C@@H](O)[C@H](Cl)C[C@H]3[C@H]12` registered a relative binding affinity (RBA) of 71.5.
The same measure for `C[C@@H]1Cc2cc(O)ccc2[C@H]2CC[C@]3(C)[C@@H](O)[C@H](Br)C[C@H]3[C@H]12`: 79.1.
Then `C[C@@H]1Cc2cc(O)ccc2[C@H]2CC[C@]3(C)[C@H](O)[C@H](Br)C[C@H]3[C@H]12`, with 13.6; and `CCO[C@H]1C[C@]2(C)C(=O)[C@H](Br)C[C@H]2[C@@H]2CCc3cc(O)ccc3[C@H]21`, with 0.8; and `C[C@@H]1Cc2cc(O)ccc2[C@H]2CC[C@]3(C)[C@@H](O)[C@@H](Cl)C[C@H]3[C@H]12`, with 4.3.
For `C[C@@H]1Cc2cc(O)ccc2[C@H]2CC[C@]3(C)[C@H](O)[C@H](Cl)C[C@H]3[C@H]12`, the relative binding affinity (RBA) stood at 16.6.
The same measure for `C[C@@H]1Cc2cc(O)ccc2[C@H]2CC[C@]3(C)C(=O)[C@@H](Br)C[C@H]3[C@H]12`: 5.3; for `CCO[C@H]1C[C@]2(C)[C@@H](O)[C@H](Br)C[C@H]2[C@@H]2CCc3cc(O)ccc3[C@H]21`: 16.8.
Take `C[C@@H]1Cc2cc(O)ccc2[C@H]2CC[C@]3(C)C(=O)[C@H](Br)C[C@H]3[C@H]12`: the relative binding affinity (RBA) came out at 28.4.
The same measure for `CCO[C@H]1C[C@]2(C)[C@H](O)[C@H](Br)C[C@H]2[C@@H]2CCc3cc(O)ccc3[C@H]21`: 1.1; for `CCO[C@H]1C[C@]2(C)[C@@H](O)[C@H](Cl)C[C@H]2[C@@H]2CCc3cc(O)ccc3[C@H]21`: 14.9.
As to `CCO[C@H]1C[C@]2(C)[C@@H](O)[C@@H](Br)C[C@H]2[C@@H]2CCc3cc(O)ccc3[C@H]21`, the relative binding affinity (RBA) is 0.6.
Then `CCO[C@H]1C[C@]2(C)C(=O)[C@H](Cl)C[C@H]2[C@@H]2CCc3cc(O)ccc3[C@H]21`, with 0.8; and `CO[C@H]1C[C@]2(C)[C@@H](O)[C@H](Br)C[C@H]2[C@@H]2CCc3cc(O)ccc3[C@H]21`, with 20; and `C[C@@H]1Cc2cc(O)ccc2[C@H]2CC[C@]3(C)[C@@H](O)[C@@H](Br)C[C@H]3[C@H]12`, with 7.1.
In the case of `C[C@@H]1Cc2cc(O)ccc2[C@H]2CC[C@]3(C)C(=O)[C@H](Cl)C[C@H]3[C@H]12`, the relative binding affinity (RBA) was 33.8.
In turn, `CCO[C@H]1C[C@]2(C)[C@H](O)[C@H](Cl)C[C@H]2[C@@H]2CCc3cc(O)ccc3[C@H]21` yielded a relative binding affinity (RBA) of 0.8.
